Data published in ChEMBL document CHEMBL1140506, “Molecular design of histone deacetylase inhibitors by aromatic ring shifting in chlamydocin framework” (Bioorg Med Chem, 2007).
Non-standard residues stand in square brackets, D forms with d. Residues, ends and D or L forms follow the SMILES beside them. Ahp(7-SS(2-pyridyl)) = N[C@@H](CCCCCSSc1ccccn1)C(=O)O; Aib = CC(C)(N)C(=O)O

What was measured:
[1] = Induction of wild-type p21 promoter activation in mink Mv1Lu cells after 18 hrs by luciferase assay relative to basal level; format: functional, Neovison vison
Outline: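 Stable Mv1Lu clone (MFLL-9) carrying p21 promoter (2.4 kb genomic fragment)–luciferase reporter, G418-selected. Cells (1 × 10^5) plated 6 h, then exposed 18 h to various drug concentrations. Luciferase activity of lysates measured by luminometer, normalized to lysate protein; concentration giving 10-fold induction over basal level reported as EC1000.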

[2] = biological target: Histone deacetylase 1 (Homo sapiens, UniProt Q13547); assay: Inhibition of human HDAC1 expressed in 293T cells; format: cell-based
[3] = biological target: Histone deacetylase 4 (Homo sapiens, UniProt P56524); assay: Inhibition of human HDAC4 expressed in 293T cells; format: cell-based
[4] = biological target: T1, Protein deacetylase HDAC6 (Mus musculus, UniProt Q9Z2V5); assay: Inhibition of mouse HDAC6 expressed in 293T cells; format: cell-based
T1 sequence (Q9Z2V5 whole entry): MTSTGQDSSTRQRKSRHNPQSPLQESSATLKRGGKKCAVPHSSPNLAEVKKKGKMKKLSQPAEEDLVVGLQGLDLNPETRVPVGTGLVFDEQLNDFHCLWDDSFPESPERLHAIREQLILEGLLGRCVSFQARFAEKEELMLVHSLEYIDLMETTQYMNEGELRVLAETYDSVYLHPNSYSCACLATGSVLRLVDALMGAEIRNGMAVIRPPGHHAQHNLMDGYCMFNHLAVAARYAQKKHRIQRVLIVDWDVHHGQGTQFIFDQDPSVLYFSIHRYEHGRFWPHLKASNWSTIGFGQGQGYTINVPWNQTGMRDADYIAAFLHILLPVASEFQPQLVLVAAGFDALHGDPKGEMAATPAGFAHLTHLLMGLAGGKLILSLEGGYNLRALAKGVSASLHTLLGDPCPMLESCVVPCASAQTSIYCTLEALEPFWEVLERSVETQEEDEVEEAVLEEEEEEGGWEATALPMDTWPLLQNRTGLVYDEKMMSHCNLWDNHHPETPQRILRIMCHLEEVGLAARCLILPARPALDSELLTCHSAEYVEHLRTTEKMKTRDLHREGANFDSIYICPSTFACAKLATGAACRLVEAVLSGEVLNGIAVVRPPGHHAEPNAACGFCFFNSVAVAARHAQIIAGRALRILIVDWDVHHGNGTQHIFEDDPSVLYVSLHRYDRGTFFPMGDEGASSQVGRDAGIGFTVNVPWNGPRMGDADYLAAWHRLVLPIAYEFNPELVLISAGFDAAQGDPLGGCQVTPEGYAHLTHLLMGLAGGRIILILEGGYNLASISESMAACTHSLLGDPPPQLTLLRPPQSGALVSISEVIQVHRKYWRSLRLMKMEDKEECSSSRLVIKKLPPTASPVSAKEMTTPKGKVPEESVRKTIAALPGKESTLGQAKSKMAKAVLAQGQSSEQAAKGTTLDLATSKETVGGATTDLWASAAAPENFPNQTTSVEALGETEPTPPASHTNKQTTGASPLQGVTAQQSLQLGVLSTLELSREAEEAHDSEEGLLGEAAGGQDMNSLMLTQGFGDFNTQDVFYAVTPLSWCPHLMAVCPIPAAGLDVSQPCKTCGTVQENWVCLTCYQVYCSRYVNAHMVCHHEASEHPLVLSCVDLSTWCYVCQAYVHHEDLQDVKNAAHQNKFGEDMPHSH

[5] = organism: Homo sapiens; assay: Selectivity for human HDAC4 over human HDAC1
Outline: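 Selectivity calculated from IC50 values against FLAG-tagged human HDAC4 and HDAC1, each transiently expressed in 293T cells, anti-FLAG immunopurified and FLAG-peptide eluted. Ac-KGLGK(Ac)-MCA substrate, pH 8.0 Tris buffer with 0.1 mM DTT, 37 °C 30 min. Trypsin development, then AMC fluorescence read.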

Histone deacetylase 1, sequence (Q13547 whole entry): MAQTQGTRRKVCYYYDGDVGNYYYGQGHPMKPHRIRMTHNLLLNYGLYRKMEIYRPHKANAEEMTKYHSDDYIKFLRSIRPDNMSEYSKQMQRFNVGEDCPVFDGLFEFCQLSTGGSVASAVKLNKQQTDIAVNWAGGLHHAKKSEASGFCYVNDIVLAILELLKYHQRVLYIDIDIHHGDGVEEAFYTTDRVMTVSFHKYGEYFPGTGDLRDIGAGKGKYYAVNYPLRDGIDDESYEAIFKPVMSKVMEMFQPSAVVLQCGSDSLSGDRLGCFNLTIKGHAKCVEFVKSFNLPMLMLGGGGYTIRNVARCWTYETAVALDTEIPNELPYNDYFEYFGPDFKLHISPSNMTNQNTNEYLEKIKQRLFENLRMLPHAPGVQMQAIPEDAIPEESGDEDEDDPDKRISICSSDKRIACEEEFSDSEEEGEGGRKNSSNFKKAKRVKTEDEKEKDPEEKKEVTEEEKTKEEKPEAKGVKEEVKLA
Histone deacetylase 4, sequence (P56524 whole entry): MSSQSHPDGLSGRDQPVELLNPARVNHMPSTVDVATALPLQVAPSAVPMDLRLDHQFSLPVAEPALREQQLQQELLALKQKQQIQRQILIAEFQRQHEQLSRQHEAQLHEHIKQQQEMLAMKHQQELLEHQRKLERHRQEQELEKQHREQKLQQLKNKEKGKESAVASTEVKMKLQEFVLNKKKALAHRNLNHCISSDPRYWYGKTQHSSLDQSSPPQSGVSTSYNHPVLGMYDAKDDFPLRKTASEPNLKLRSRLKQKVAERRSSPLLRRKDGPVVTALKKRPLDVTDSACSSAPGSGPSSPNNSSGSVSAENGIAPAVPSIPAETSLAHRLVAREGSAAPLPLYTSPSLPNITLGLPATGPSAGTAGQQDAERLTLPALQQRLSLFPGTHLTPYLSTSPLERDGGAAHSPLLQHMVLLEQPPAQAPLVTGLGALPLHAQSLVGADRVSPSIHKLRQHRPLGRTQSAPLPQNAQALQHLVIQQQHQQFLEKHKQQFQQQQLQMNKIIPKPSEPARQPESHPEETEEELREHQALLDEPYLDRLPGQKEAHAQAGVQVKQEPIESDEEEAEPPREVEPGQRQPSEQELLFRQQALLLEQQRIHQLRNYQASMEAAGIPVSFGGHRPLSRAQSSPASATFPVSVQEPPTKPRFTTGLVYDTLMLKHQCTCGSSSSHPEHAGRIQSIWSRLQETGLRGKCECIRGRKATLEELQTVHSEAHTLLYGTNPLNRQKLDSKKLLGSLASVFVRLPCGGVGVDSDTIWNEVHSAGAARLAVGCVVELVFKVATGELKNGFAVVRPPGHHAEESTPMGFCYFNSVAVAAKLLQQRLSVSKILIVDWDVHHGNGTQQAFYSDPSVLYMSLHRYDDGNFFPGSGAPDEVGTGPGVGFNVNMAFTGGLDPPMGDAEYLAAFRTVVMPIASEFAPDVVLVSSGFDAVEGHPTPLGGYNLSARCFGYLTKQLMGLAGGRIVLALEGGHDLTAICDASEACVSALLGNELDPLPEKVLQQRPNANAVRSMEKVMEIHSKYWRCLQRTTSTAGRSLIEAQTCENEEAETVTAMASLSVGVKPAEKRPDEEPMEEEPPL

Structure (SMILES)	IC50 [2] [nM]	IC50 [3] [nM]	IC50 [4] [nM]	Ratio IC50 [5]	EC1000 [1] [nM]
CC1(C)NC(=O)[C@H](CCCCCSSc2ccccn2)NC(=O)[C@H]2CCCN2C(=O)[C@H](c2ccccc2)NC1=O	88	56	86	1.5	7400
C[C@@H]1NC(=O)[C@@](C)(Cc2ccccc2)NC(=O)[C@H](CCCCCSSc2ccccn2)NC(=O)[C@H]2CCCN2C1=O	170	70	71	2.4	25600
CC1(C)NC(=O)[C@H](CCCCCSSc2ccccn2)NC(=O)[C@H]2CCCN2C(=O)[C@H](CCCc2ccccc2)NC1=O	5.3	2.7	43	1.9	110
CC1(C)NC(=O)[C@H](CCCCCSSc2ccccn2)NC(=O)[C@H]2CCCN2C(=O)[C@H](COCc2ccccc2)NC1=O	3.2	1.6	24	2	72
C[C@H]1CN2Cc3ccccc3C[C@@H]2C(=O)N[C@@H](CCCCCSSc2ccccn2)C(=O)NC(C)(C)C(=O)N1				1.1	
C[C@@H]1NC(=O)C(C)(C)NC(=O)[C@H](CCCCCSSc2ccccn2)NC(=O)[C@H]2Cc3ccccc3CN2C1=O [listing 2 of 2 here]					200

Further lines, with some results ahead:

IC50 [2] [nM]	IC50 [3] [nM]	IC50 [4] [nM]	Ratio IC50 [5]	Structure (SMILES)	EC1000 [1] [nM]
3.9	1.8	40	2.1	CC1(C)NC(=O)[C@H](CCCCCSSc2ccccn2)NC(=O)[C@H]2CCCN2C(=O)[C@H](Cc2ccccc2)NC1=O (cyclo([Aib]F[dP][Ahp(7-SS(2-pyridyl))]))	45
36	25	33	1.4	C[C@@H]1NC(=O)[C@]2(CCc3ccccc32)NC(=O)[C@H](CCCCCSSc2ccccn2)NC(=O)[C@H]2CCCN2C1=O	2000
2.7	2.4	12	1.1	C[C@@H]1NC(=O)[C@@]2(CCc3ccccc32)NC(=O)[C@H](CCCCCSSc2ccccn2)NC(=O)[C@H]2CCCN2C1=O	55
3.7	2.2	56	1.6	C[C@@H]1NC(=O)[C@](C)(Cc2ccccc2)NC(=O)[C@H](CCCCCSSc2ccccn2)NC(=O)[C@H]2CCCN2C1=O	550
9.4	5.2	43	1.8	C[C@@H]1NC(=O)C(C)(C)NC(=O)[C@H](CCCCCSSc2ccccn2)NC(=O)[C@H]2CCCN2C1=O	750
6.2	3.2	36	1.9	CC1(C)NC(=O)[C@H](CCCCCSSc2ccccn2)NC(=O)[C@H]2CCCN2C(=O)[C@H](CCc2ccccc2)NC1=O	320
6.4	4	26	1.6	CC1(C)NC(=O)[C@H](CCCCCSSc2ccccn2)NC(=O)[C@H]2CCCN2C(=O)[C@H](CO)NC1=O	580
2	1.6	8.8	1.2	C[C@@H]1NC(=O)C2(Cc3ccccc3C2)NC(=O)[C@H](CCCCCSSc2ccccn2)NC(=O)[C@H]2CCCN2C1=O	140
4.7	4.2	29		C[C@@H]1NC(=O)C(C)(C)NC(=O)[C@H](CCCCCSSc2ccccn2)NC(=O)[C@H]2Cc3ccccc3CN2C1=O [listing 1 of 2 here]	
